This note sets out measurements from ChEMBL document CHEMBL4368880, “Synthesis and biological evaluation of 3-(1,3,4-oxadiazol-2-yl)-1,8-naphthyridin-4(1H)-ones as cisplatin sensitizers” (Medchemcomm, 2018).

Data set [1] relates to MCF7. Description: Growth inhibition of human MCF7 cells at 10 uM after 24 hrs by MTT assay relative to control. As to conditions: MCF7, 24 h, read-out: GI. In kind it is functional. Put shortly: (§1)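 Monolayers seeded 24 h before treatment, then exposed to compound, with DMEM or RPMI 1640 plus 10% FBS as growth medium. MTT (5 mg mL–1 stock) incubated 2–4 h at 37 °C, formazan dissolved in DMSO, and absorbance read at 570 nm. Growth inhibition reported as % of control.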
For orientation: Tetrazolium dyes change colour on reduction, which living cells bring about.

Data set [2] has as its system KB. In words: Growth inhibition of human KB cells at 10 uM after 24 hrs by MTT assay relative to control. In kind it is functional. As to conditions: read-out: GI. Put shortly:
as §1

In data set [3] the test system is HCT-116. Description: Potentiation of cisplatin-induced antiproliferative activity against human HCT116 cells assessed as cell growth inhibition at 2.5 uM preincubated for 24 hrs followed by 2.5 uM cisplatin addition and measured after 48 hrs by MTT assay (reference value: 26.98 +/-2.84%). The data set is classed as functional. As to conditions: read-out: GI.
Data set [4] relates to A549. Description: Growth inhibition of human A549 cells at 10 uM after 24 hrs by MTT assay relative to control. In kind it is functional. As to conditions: A549, 24 h, read-out: GI. The gist of the method: as §1
Data set [5] has as its system KB. Description: Growth inhibition of human KB cells at 5 uM after 24 hrs by MTT assay relative to control. In kind it is functional. As to conditions: read-out: GI. Put shortly:
as §1

Data set [6] concerns MCF7. Description: Growth inhibition of human MCF7 cells at 5 uM after 24 hrs by MTT assay relative to control. As to conditions: MCF7, 24 h, read-out: GI. In kind it is functional. Put shortly:
as §1

In data set [7] the test system is HCT-116. Description: Growth inhibition of human HCT116 cells at 5 uM after 24 hrs by MTT assay relative to control. The data set is classed as functional. As to conditions: HCT-116, 24 h, read-out: GI. The gist of the method: as §1
For data set [8], the system named is A549. In words: Growth inhibition of human A549 cells at 5 uM after 24 hrs by MTT assay relative to control. The following applies: A549, 24 h, read-out: GI. The data set is classed as functional. The gist of the method: as §1
Data set [9] deals with HeLa. Description: Growth inhibition of human HeLa cells at 5 uM after 24 hrs by MTT assay relative to control. The following applies: read-out: GI. The data set is classed as functional. Put shortly: as §1
Data set [10] relates to HepG2. Description: Growth inhibition of human HepG2 cells at 10 uM after 24 hrs by MTT assay relative to control. The data set is classed as functional. The following applies: HepG2, 24 h, read-out: GI. The gist of the method:
as §1

In data set [11] the test system is HepG2. Description: Growth inhibition of human HepG2 cells at 5 uM after 24 hrs by MTT assay relative to control. In kind it is functional. As to conditions: HepG2, 24 h, read-out: GI. The gist of the method: as §1
In data set [12] the test system is HCT-116. Description: Growth inhibition of human HCT116 cells at 10 uM after 24 hrs by MTT assay relative to control. In kind it is functional. The following applies: HCT-116, 24 h, read-out: GI. The gist of the method: as §1
For data set [13], the system named is L02. In words: Cytotoxicity against human LO2 cells assessed as reduction in cell growth at 5 to 10 uM after 24 hrs by MTT assay. In kind it is cell-based. As to conditions: l02, 24 h.
Data set [14] has as its system HCT-116. Description: Growth inhibition of human HCT116 cells at 2.5 uM after 24 hrs by MTT assay relative to control. The following applies: HCT-116, 24 h, read-out: GI. The data set is classed as functional. Put shortly:
as §1

For data set [15], the system named is HeLa. In words: Growth inhibition of human HeLa cells at 10 uM after 24 hrs by MTT assay relative to control. In kind it is functional. As to conditions: read-out: GI. Put shortly: as §1

Take `CS(=O)(=O)c1ccc(-c2cnc3[nH]cc(-c4nnc(-c5ccncc5)o4)c(=O)c3c2)cc1`: the inhibition of growth at 10 µM in [1] was found to be 4.27%; in data set [2] it was 3.02%; in data set [4], 12.1%; in [10] it was 6.65%; in data set [12], 7.83%; in data set [15] it was 18.4%. The inhibition of growth at 2.5 µM in data set [3] was determined as 29.2%; in data set [14] it was 2.64%. In addition, the inhibition of growth at 5 µM in data set [5] came out at 2.16%; in data set [6], 2.35%; in [7], 5.61%; in data set [8], 6.76%; in data set [9], 7.08%; in data set [11], 3.49%. For the same compound, in [13], the Activity result is listed as “Non-Toxic”.

Consider `CS(=O)(=O)c1ccc(-c2cnc3[nH]cc(-c4nnc(-c5ccccn5)o4)c(=O)c3c2)cc1`, for which the inhibition of growth at 2.5 µM in data set [3] is 34.3%; in data set [14] it was 5.37%. Moreover, in data set [7], the inhibition of growth at 5 µM amounted to 11.3%. The inhibition of growth at 10 µM in data set [12] was found to be 16.2%. Also, in [13], the Activity entry was “Non-Toxic”.

With `O=c1c(-c2nnc(-c3ccc(F)cc3)o2)c[nH]c2ncc(-c3ccncc3)cc12`, the inhibition of growth at 2.5 µM in data set [3] was found to be 19.6%; in data set [14], 7.54%. The inhibition of growth at 5 µM in [7] stood at 10.9%. Further, in data set [12], the inhibition of growth at 10 µM is 20.5%. Also, the Activity entry in [13] is listed as “Non-Toxic”.

`CS(=O)(=O)c1ccc(-c2cnc3[nH]cc(-c4nnc(-c5ccccc5)o4)c(=O)c3c2)cc1`: the inhibition of growth at 10 µM in data set [1] is 2.83%; in data set [2], 5.2%; in data set [4], 9.51%; in data set [10], 6.98%; in data set [12] it was 15.7%; in data set [15], 17.5%. Besides, the values for the inhibition of growth at 2.5 µM in data set [3] and in [14] were 27.2% and 0.53%, respectively. In addition, the inhibition of growth at 5 µM in data set [5] was found to be 4.38%; in data set [6], 1.38%; in data set [7], 8.6%; in data set [8], 8.17%; in data set [9], 8.58%; in data set [11], 5.46%. In data set [13], the Activity entry is “Non-Toxic”.

On to `CS(=O)(=O)c1ccc(-c2cnc3[nH]cc(-c4nnc(-c5ccc(Cl)cc5)o4)c(=O)c3c2)cc1`, for which the inhibition of growth at 10 µM in data set [1] was 13.1%; in data set [2], 9.3%; in data set [4], 26.8%; in data set [10], 11.6%; in [12], 17%; in data set [15] it was 1.64%. Moreover, the inhibition of growth at 2.5 µM was found to be 24.9% in [3] and 2.06% in data set [14]. The inhibition of growth at 5 µM in [5] turned out to be 2.15%; in data set [6] it was 0.86%; in data set [7], 16.4%; in data set [8], 23.8%; in data set [9], 1.07%; in data set [11] it was 11.2%. Also, the Activity result in data set [13] was “Non-Toxic”.

On to `CS(=O)(=O)c1ccc(-c2cnc3[nH]cc(-c4nnc(-c5ccc(F)cc5)o4)c(=O)c3c2)cc1`, for which the inhibition of growth at 10 µM in data set [1] was determined as 8.1%; in data set [2], 7.58%; in data set [4], 3.59%; in data set [10] it was 11.1%; in [12], 18.6%; in data set [15] it was 15.7%. Besides, the values for the inhibition of growth at 2.5 µM in data set [3] and in [14] were 39.5% and 10.7%, respectively. Also, the inhibition of growth at 5 µM in data set [5] amounted to 2.55%; in data set [6], 3.78%; in [7], 14.9%; in data set [8], 3.11%; in [9] it was 8.47%; in data set [11], 9.45%. Moreover, the Activity entry in [13] is “Non-Toxic”.

With `O=c1c(-c2nnc(-c3ccc(F)cc3)o2)c[nH]c2ncc(-c3cccnc3)cc12`, the inhibition of growth at 2.5 µM worked out at 20.1% in data set [3] and 9.87% in data set [14]. Also, the inhibition of growth at 5 µM in [7] was found to be 11.1%. Besides, the inhibition of growth at 10 µM in data set [12] was 19.7%. Further, the Activity result in data set [13] is “Non-Toxic”.

For the compound `N#Cc1ccc(-c2cnc3[nH]cc(-c4nnc(-c5ccc(F)cc5)o4)c(=O)c3c2)cc1`, the inhibition of growth at 2.5 µM turned out to be 25.6% in data set [3] and 10.2% in [14]. Also, the inhibition of growth at 5 µM in [7] stood at 12.6%. In data set [12], the inhibition of growth at 10 µM stood at 18.9%. Also, the Activity result in [13] was “Non-Toxic”.

Take `N#Cc1ccc(-c2cnc3[nH]cc(-c4nnc(-c5ccc(Cl)cc5)o4)c(=O)c3c2)cc1`: the inhibition of growth at 10 µM worked out at 19.7% in data set [1]; 9.73% in data set [2]; 12.5% in [4]; 12.7% in data set [10]; 18.3% in data set [12]; 13.7% in [15]. The values for the inhibition of growth at 2.5 µM in data set [3] and in data set [14] were 35.4% and 13.7%, respectively. Besides, the inhibition of growth at 5 µM in [5] amounted to 7.35%; in data set [6], 4.65%; in data set [7], 17.9%; in [8], 7.6%; in [9], 4.8%; in data set [11], 11.5%. Moreover, the Activity entry in data set [13] is “Non-Toxic”.

As for `O=c1c(-c2nnc(-c3ccc(Cl)cc3)o2)c[nH]c2ncc(-c3cccnc3)cc12`, the inhibition of growth at 2.5 µM in data set [3] was determined as 20.1%; in [14], 10.4%. In data set [7], the inhibition of growth at 5 µM was determined as 15.9%. Moreover, the inhibition of growth at 10 µM in [12] came to 11.8%. In addition, the Activity entry in data set [13] is reported as “Non-Toxic”.

On to `CS(=O)(=O)c1ccc(-c2cnc3[nH]cc(-c4nnc(-c5cccnc5)o4)c(=O)c3c2)cc1`, for which the inhibition of growth at 2.5 µM in data set [3] was 28.6%; in data set [14], 4.32%. Besides, in data set [7], the inhibition of growth at 5 µM came to 9.26%. Also, the inhibition of growth at 10 µM in [12] stood at 14.7%. Besides, the Activity result in data set [13] is on record as “Non-Toxic”.

For `O=c1c(-c2nnc(-c3ccc(Cl)cc3)o2)c[nH]c2ncc(-c3ccccc3)cc12`, the inhibition of growth at 10 µM in [1] worked out at 26.9%; in [2] it was 19.5%; in data set [4] it was 9.77%; in data set [10], 14.9%; in data set [12] it was 21.6%; in [15], 31.3%. Besides, the inhibition of growth at 2.5 µM in data set [3] is 29.8%; in [14] it was 9.81%. The inhibition of growth at 5 µM in [5] was 2.15%; in [6], 11.9%; in [7], 12.3%; in data set [8], 1.44%; in data set [9] it was 3.55%; in [11], 5.1%. Further, in [13], the Activity result was “Non-Toxic”.
